Results reported in article PMC6634314 (Cell chemical biology, 2019).

Key:
LIMK1 = LIMK1 (Homo sapiens, UniProt P53667); assay: MIB washout assay; format: binding; settings: H23 cells, 1 μM 4h, MIB pulldown ratio SM1-71/SM1-71-R
DDR1 = assay: MIB washout assay; format: binding, Human; settings: H23 cells, 1 μM 4h, MIB pulldown ratio SM1-71/SM1-71-R
CSNK1E = assay: MIB washout assay; format: binding, Human; settings: H23 cells, 1 μM 4h, MIB pulldown ratio SM1-71/SM1-71-R
AGK = assay: MIB washout assay; format: binding, Human; settings: H23 cells, 1 μM 4h, MIB pulldown ratio SM1-71/SM1-71-R
STK16 = assay: MIB washout assay; format: binding, Human; settings: H23 cells, 1 μM 4h, MIB pulldown ratio SM1-71/SM1-71-R
MARK2 = assay: MIB washout assay; format: binding, Human; settings: H23 cells, 1 μM 4h, MIB pulldown ratio SM1-71/SM1-71-R
PRKDC = assay: MIB washout assay; format: binding, Human; settings: H23 cells, 1 μM 4h, MIB pulldown ratio SM1-71/SM1-71-R
CSNK1A1 = assay: MIB washout assay; format: binding, Human; settings: H23 cells, 1 μM 4h, MIB pulldown ratio SM1-71/SM1-71-R
PAK4 = assay: MIB washout assay; format: binding, Human; settings: H23 cells, 1 μM 4h, MIB pulldown ratio SM1-71/SM1-71-R
AURKA = target: T1, AURKA (Homo sapiens, UniProt O14965); assay: MIB washout assay; format: binding
T1 sequence (O14965 1-403): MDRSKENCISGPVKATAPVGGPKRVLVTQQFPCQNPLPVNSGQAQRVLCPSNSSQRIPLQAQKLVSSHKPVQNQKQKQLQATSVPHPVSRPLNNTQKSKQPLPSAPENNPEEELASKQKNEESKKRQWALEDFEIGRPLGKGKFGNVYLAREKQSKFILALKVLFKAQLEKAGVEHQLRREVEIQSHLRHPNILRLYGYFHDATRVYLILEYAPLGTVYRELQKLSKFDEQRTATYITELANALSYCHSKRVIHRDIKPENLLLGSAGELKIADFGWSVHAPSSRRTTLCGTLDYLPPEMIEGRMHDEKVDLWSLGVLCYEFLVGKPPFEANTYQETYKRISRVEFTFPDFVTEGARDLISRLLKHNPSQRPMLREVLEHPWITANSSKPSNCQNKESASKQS

ACVR1 = assay: MIB washout assay; format: binding, Human
[1] = tested on: H23-KRAS^G12C non-small cell lung cancer (NSCLC) cell line; assay: proliferation assay; format: cell-based, Human
Outline: (§1)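 NSCLC lines were mycoplasma-tested and treated with various concentrations of test compound for 72 h. Cell viability was then measured by CellTiter-Glo luminescence.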

Calu-6-KRAS^Q61K = assay: proliferation assay; format: cell-based, Human; settings: Calu-6-KRAS^Q61K cells (Fig. S2)
Outline: as §1

43 recombinant kinases = assay: thermal stability shift assay; format: binding; settings: 21 of 43 recombinant kinases; protein 2 μM, inhibitor 10 μM
GAK = target: T2, GAK (Homo sapiens, UniProt O14976); assay: mass shift assay; format: binding; settings: incubated 4 and 24h
T2 sequence (O14976 1-1311): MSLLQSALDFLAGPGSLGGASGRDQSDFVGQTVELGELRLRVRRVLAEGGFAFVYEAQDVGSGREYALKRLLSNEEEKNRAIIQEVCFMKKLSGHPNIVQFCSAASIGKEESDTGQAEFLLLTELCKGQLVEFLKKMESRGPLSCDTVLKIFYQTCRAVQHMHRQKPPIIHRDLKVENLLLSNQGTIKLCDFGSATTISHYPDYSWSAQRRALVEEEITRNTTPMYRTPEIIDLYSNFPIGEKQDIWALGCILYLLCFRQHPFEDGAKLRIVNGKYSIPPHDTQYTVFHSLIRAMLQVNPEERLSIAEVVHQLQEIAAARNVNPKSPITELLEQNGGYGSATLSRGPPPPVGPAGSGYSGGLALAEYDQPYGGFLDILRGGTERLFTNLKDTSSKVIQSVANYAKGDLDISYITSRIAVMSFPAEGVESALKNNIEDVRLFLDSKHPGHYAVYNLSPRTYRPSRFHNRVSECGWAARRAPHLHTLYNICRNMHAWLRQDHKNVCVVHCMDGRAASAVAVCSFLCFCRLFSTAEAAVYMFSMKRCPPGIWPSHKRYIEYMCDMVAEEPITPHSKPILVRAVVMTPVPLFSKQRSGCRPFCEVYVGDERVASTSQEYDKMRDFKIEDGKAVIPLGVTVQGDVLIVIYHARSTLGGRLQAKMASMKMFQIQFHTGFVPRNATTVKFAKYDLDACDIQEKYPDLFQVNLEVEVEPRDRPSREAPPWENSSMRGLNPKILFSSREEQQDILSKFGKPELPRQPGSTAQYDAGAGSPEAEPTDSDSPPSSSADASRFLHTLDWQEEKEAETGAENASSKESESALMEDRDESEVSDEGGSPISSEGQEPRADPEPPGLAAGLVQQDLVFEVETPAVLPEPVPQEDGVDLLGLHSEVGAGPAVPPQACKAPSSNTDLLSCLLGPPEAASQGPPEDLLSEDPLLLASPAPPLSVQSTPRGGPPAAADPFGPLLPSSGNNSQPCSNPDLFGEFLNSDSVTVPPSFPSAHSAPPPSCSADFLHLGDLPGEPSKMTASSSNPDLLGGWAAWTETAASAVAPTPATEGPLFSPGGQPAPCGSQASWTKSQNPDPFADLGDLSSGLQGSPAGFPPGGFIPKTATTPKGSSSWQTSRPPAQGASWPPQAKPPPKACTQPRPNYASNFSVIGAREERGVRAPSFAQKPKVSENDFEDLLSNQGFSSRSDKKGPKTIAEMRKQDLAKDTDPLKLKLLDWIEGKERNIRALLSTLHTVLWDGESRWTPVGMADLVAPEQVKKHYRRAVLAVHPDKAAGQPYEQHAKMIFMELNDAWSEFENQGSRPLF
Outline: (§2)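 Kinase protein at 0.12 mM in 10 mM HEPES pH 7.5, 500 mM NaCl, incubated with 0.2 mM test compound at 4°C for 4 h and 24 h. Samples were diluted in 0.1% formic acid and desalted on a C3 pre-column. ESI-TOF was run in positive mode at 120 V, and intact mass was obtained by deconvolution to detect the adduct.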

SRC = SRC (Homo sapiens, UniProt P12931); assay: mass shift assay; format: binding; settings: incubated 4 and 24h
SRC, sequence (P12931 whole entry, species assumed): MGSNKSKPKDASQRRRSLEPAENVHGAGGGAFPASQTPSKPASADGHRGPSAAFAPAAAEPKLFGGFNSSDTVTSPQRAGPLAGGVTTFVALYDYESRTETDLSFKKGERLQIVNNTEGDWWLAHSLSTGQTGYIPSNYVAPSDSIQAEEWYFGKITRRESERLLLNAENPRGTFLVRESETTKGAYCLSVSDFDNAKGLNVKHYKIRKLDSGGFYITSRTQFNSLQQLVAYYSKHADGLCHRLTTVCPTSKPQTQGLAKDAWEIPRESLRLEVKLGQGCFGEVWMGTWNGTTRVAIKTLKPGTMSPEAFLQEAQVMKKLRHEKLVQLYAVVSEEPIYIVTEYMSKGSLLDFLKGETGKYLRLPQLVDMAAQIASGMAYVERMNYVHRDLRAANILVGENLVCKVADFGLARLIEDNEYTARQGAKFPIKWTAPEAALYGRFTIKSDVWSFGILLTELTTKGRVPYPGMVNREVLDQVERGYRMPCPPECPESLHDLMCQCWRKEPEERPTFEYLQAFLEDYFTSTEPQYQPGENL
Outline: as §2

[2] = H23 cells, 1 μM 4h, 0h post-washout, MIB pulldown ratio SM1-71/SM1-71-R
[3] = H23 cells, 1 μM 4h, 6h post-washout, MIB pulldown ratio SM1-71/SM1-71-R

LIMK1, sequence (P53667 whole entry): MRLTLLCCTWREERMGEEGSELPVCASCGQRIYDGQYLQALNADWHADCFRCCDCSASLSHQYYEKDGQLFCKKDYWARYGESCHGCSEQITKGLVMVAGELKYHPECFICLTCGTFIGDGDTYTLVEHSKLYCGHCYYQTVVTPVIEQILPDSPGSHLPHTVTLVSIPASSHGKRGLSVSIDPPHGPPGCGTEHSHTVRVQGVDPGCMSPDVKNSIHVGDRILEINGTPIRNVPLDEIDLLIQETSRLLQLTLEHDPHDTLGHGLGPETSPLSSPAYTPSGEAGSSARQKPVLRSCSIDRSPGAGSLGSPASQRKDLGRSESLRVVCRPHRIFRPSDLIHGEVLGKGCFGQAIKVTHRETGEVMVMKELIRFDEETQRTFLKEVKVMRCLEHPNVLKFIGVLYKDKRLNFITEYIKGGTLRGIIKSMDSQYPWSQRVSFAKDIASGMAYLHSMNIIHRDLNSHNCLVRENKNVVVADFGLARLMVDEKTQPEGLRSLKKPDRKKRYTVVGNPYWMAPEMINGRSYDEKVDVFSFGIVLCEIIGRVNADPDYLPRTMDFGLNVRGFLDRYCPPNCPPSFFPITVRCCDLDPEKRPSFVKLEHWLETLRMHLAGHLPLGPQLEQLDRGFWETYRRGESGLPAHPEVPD

C=CC(=O)Nc1ccccc1Nc1nc(Nc2ccc(N3CCN(C)CC3)cc2)ncc1Cl [SM1-71]
BI-0h (LIMK1; 0h post-washout): 0.21 | BI-6h (LIMK1; 6h post-washout): 0.23 | BI-0h (DDR1; 0h post-washout): 0.68 | BI-6h (DDR1; 6h post-washout): 0.59 | BI-0h (CSNK1E; 0h post-washout): 0.79 | BI-6h (CSNK1E; 6h post-washout): 0.58 | BI-0h (AGK; 0h post-washout): 0.66 | BI-6h (AGK; 6h post-washout): 0.5 | BI-0h (STK16; 0h post-washout): 0.51 | BI-6h (STK16; 6h post-washout): 0.76 | BI-0h (MARK2; 0h post-washout): 0.74 | BI-6h (MARK2; 6h post-washout): 1.13 | BI-0h (PRKDC; 0h post-washout): 0.76 | BI-6h (PRKDC; 6h post-washout): 0.77 | BI-0h (CSNK1A1; 0h post-washout): 0.91 | BI-6h (CSNK1A1; 6h post-washout): 0.74 | BI-0h (PAK4; 0h post-washout): 0.93 | BI-6h (PAK4; 6h post-washout): 0.9 | BI-0h (AURKA; [2]): 1.16 | BI-6h (AURKA; [3]): 2.38 | Binding (AURKA; class from BI 0h and 6h): Strongly Reversible (BI0h,6h greater than 1 suggesting a strong preference for reversible mode of inhibition) | BI-0h (ACVR1; [2]): 0.81 | BI-6h (ACVR1; [3]): 0.3 | Binding (ACVR1; class from BI 0h and 6h): Weakly Irreversible | growth inhibitory effects ([1]; H23-KRAS^G12C cells (Fig. S2)): strong growth inhibitory effects | IC50 ([1]; proliferation assays, H23-KRAS^G12C cells (Fig. S2A)): 400 nM | growth inhibitory effects (Calu-6-KRAS^Q61K): strong growth inhibitory effects | ΔTm shifts (43 recombinant kinases): > 6 °C | covalent adduct formation (mass shift) (GAK): formed covalent adducts | covalent adduct formation (mass shift) (SRC): formed covalent adducts
